Sampled rows, rich in hits. Any-hit rate of the full collection: about 3.5%.
MrgX1 agonist: agonists of human MrgX1 receptor, primary screen, HEK293 cells, Fluo-4 calcium flux | Mas-related G-protein coupled receptor member X1 (Homo sapiens), Q96LB2 | Fluo-4 calcium fluorescence, agonist mode; hits give high values | B-score at 10 µM | hit rate 0.44% among 310,000 | AID 588627, 2011;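 active means calcium response B-score plate-corrected fluorescence ratio at least 3 library SD, with starting fluorescence B-score inside 5 SD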
Target sequence (Q96LB2 whole entry, looked up): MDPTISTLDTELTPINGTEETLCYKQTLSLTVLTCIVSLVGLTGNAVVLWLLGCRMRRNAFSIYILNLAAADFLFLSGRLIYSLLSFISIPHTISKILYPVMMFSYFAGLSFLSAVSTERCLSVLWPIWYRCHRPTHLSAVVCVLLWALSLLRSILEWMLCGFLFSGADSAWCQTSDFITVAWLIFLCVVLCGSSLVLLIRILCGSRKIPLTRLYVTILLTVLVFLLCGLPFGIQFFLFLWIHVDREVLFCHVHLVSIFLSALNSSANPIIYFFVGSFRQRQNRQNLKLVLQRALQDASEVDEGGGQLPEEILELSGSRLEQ
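Test system: HEK293 cells stably expressing human MrgX1 receptor; amount: 15,000 cells per well; doses: compound delivered in addition one of three; times: overnight plating before 1 h dye loading; detection: Fluo-4 NW calcium-flux fluorescence, kinetic read; read-out basis: B-scored fluorescence response ratio; controls: positive and negative controls per plate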
RGS4 inh: RGS4 inhibitors, primary screen, cell-based, HEK293 M3R inducible RGS4, calcium flux; hit rate 0.45% among 310,000; B-score at 10 µM; Regulator of G-protein signaling 4 (Homo sapiens), P49798; Fluo-4 calcium flux; hits give high values; triggered by carbachol at its EC20;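 active means B-score, a plate-corrected calcium signal, over three deviations above library mean, with baseline fluorescence within five deviations of library mean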;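 further: RGS4 expression induced by doxycycline in cells with stable M3 receptor; B-score is computed from the integrated fluorescence ratio over baseline after carbachol; higher B-score means a larger calcium signal and so more RGS4 inhibition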
Target sequence (P49798 whole entry, looked up): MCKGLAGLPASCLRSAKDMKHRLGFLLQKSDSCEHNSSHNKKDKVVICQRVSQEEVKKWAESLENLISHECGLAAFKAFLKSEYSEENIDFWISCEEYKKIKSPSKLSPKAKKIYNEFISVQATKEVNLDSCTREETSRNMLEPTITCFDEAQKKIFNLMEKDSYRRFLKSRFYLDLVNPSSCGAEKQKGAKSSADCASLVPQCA
MrgX1 antag: antagonists of human MrgX1 receptor, primary screen, HEK293 cells, Fluo-4 calcium flux; BAM8-22 antagonism; hits give low values; B-score at 10 µM; AID 588676, 2011; hit rate 1.3% among 310,000;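 active means calcium-response B-score plate-corrected more than 3 library SD below zero, starting fluorescence within 5 deviations, no agonist response on first addition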;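 further: peak minus trough fluorescence over baseline after final BAM8-22 challenge near maximal dose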
MrgX1 PAM: positive allosteric modulators of MrgX1, primary screen, HEK293 cells, Fluo-4 calcium flux. Mas-related G-protein coupled receptor member X1 (Homo sapiens), Q96LB2. FDSS; hits give high values. B-score at 10 µM. hit rate 0.63% among 310,000;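 active means plate-corrected calcium response at least 3 library SD above typical, normal starting fluorescence, not activating the receptor alone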;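 further: compound read alongside a low EC10 to EC30 dose of BAM8-22 agonist; peak minus trough fluorescence over baseline measured at the second addition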
RGS4 act: RGS4 potentiators or activators, primary screen, cell-based, HEK293 M3R inducible RGS4, calcium flux; carbachol calcium flux Fluo4; hits give low values; B-score at 10 µM; hit rate 0.92% among 310,000; AID 463111, 2010;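 active means B-score of the integrated calcium signal more than 4 SD below the library mean, with starting fluorescence not abnormally high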;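 further: negative B-score means reduced calcium response which marks RGS4 activation or potentiation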
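System: HEK293 FlpIn-TREx cells, stable M3R, doxycycline-inducible RGS4. Timing: overnight RGS4 induction, 30 min dye load 37 °C, 20 min compound RT. Also added: carbachol, ECmax concentration. Measured by: Fluo4 fluorescence kinetic imaging of calcium. Evaluation: integrated calcium ratio converted to B score.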
RGS4 block valid: enhanced carbachol calcium response, M3R/RGS4 cells, RGS4 inhibitor project, cell-based, validation screen, HEK293 M3R/RGS4, calcium flux. calcium response, % at 10 µM. shares compounds with RGS4 inh. carbachol calcium Fluo-4 fluorescence; carbachol added at its EC20; 0 = buffer wells, 100 = carbachol control. hit rate 65% among 1,700;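 active means duplicate-averaged calcium response above the buffer-only control mean plus 5 SD of those controls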;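 further: integrated fluorescence ratio F max minus min over baseline F0; higher response in RGS4-induced cells means RGS4 inhibition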
RGS4 uninduced: carbachol calcium response in non-induced M3R cells, confirmation, counter-screen for RGS4 inhibitor project, cell-based, HEK293 M3R. shares compounds with RGS4 inh. carbachol calcium Fluo-4; submaximal (EC20) carbachol stimulus; buffer wells 0%, carbachol control wells 100%. activity (percent), % at 10 µM. hit rate 20% among 1,900; call rule not given here;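 further: RGS4 induction absent so cells express M3R without RGS4; higher means more calcium signal and flags a non-specific hit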
RGS4 inh ctr2: second RGS4 inhibitor counter-screen in uninduced cells lacking carbachol; shares compounds with RGS4 inh; HEK293 M3R/RGS4 non-induced, Fluo-4 calcium, no carbachol; normalised: buffer wells 0%, carbachol wells 100%; calcium response (agonist-mode artifact), % at 10 µM; hit rate 22% among 1,900; AID 493001;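 active means duplicate-averaged calcium rise in uninduced cells above buffer wells' mean plus 5 SD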
Of the large screens only hits and unclear results are named; the others gave an inactive call (follow-up assays come after a bar, where shown).

CC1(C)CC(=O)C(C(C2=C(O)CC(C)(C)CC2=O)c2ccc(Br)s2)C(=O)C1 (stereo not drawn)	RGS4 inh 18 | RGS4 block valid 88% | RGS4 uninduced inactive | RGS4 inh ctr2 74%
Cc1cc2c(cc1S(=O)(=O)CCC(=O)N1CC(C)CC(C)C1)OCC(=O)N2 (stereo not drawn)	none
CC(C)n1c(O)c(N=NC(=O)Cn2ccc(C(F)(F)F)n2)c2ccccc21	none
O=C1ON=C(c2ccccc2)/C1=C/c1ccccc1	none | RGS4 block valid inactive | RGS4 uninduced inactive | RGS4 inh ctr2 inactive
O=S1(=O)CCC(N=Cc2ccc(-c3ccc(Cl)cc3)o2)C1 (stereo not drawn)	RGS4 inh 5.7 | RGS4 block valid 7.5% | RGS4 uninduced inactive | RGS4 inh ctr2 inactive
O=S(=O)(c1ccc(S(=O)(=O)N2CCC(O)CC2)cc1)N1CCCC1	none
COc1cc(/C=C2\S/C(=N/S(=O)(=O)c3ccccc3)NC2=O)c([N+](=O)[O-])cc1OC	RGS4 inh 6.79 | RGS4 block valid 30.0% | RGS4 uninduced 68.5% | RGS4 inh ctr2 inactive
COc1ccc(C2CC(c3cccs3)=NN2S(=O)(=O)c2ccc(C)cc2)cc1 (stereo not drawn)	RGS4 inh 6.2 | RGS4 block valid 17% | RGS4 uninduced inactive | RGS4 inh ctr2 inactive
Cc1cccc(N2C(=O)/C(=C/c3cccnc3)SC2=S)c1	RGS4 inh 4.9 | RGS4 block valid 19% | RGS4 uninduced 42% | RGS4 inh ctr2 inactive
CCCCn1c(SCC(=O)NC(C)CC)nc2ccc(N3CCOCC3)cc2c1=O (stereo not drawn)	none
O=C(CN1C(=O)CCC1=O)Nc1nc(-c2ccc3ccccc3c2)cs1	RGS4 inh 8 | RGS4 block valid 5.0% | RGS4 uninduced inactive | RGS4 inh ctr2 inactive
COc1ccc(/C(C)=N/NC(=O)CNC(=O)/C=C\c2ccccc2)c(OC)c1	none
Cc1cccc(NC(=O)CNCC(=O)Nc2cccc(C)c2C)c1C	none
Cc1cc2nnc(SCC(=O)N(C)C3CCS(=O)(=O)C3)n2c2ccccc12 (stereo not drawn)	none
CC12OC1C1(O)CCCC1=CC2=O (stereo not drawn)	none
COC(=O)c1ccc(NC(=S)NCCc2cccc(C)c2)cc1	none
COC(=O)c1cc2ccsc2n1Cc1nc(-c2ccc(Cl)cc2)oc1C	none
O=C(O)/C=C/C(=O)Nc1ccc(-c2ccccc2)cc1	none
Cc1cc(C)nc(SCC(=O)N2CCCCC2)n1	none
CCOC(=O)COn1c(-n2nc(C)cc2C)nc2ccccc2c1=O	none
COc1cc(/C=C2/C(=O)NN(c3cccc(C)c3)C2=O)ccc1OC(=O)c1ccco1	RGS4 inh 6.82 | RGS4 block valid 16.0% | RGS4 uninduced 31.0% | RGS4 inh ctr2 inactive
Cc1cccc(-n2nc(C)c3c(C(=O)O)cc(-c4cccs4)nc32)c1	RGS4 inh 9.53 | RGS4 block valid 19.0% | RGS4 uninduced 30.0% | RGS4 inh ctr2 inactive
CCOC(=O)c1c(-c2ccc(C)o2)csc1NC(=O)CSc1nnnn1-c1ccccc1	RGS4 inh 9.86 | RGS4 block valid inactive | RGS4 uninduced inactive | RGS4 inh ctr2 inactive
O=C(Oc1cccc2cccnc12)c1ccc(Br)o1	RGS4 inh 4.65 | RGS4 block valid 42.5% | RGS4 uninduced inactive | RGS4 inh ctr2 inactive
O=C(NCc1ccco1)c1nc2c(nnn2Cc2cccc(Cl)c2)c(=O)[nH]1	RGS4 inh 8 | RGS4 block valid 22% | RGS4 uninduced inactive | RGS4 inh ctr2 inactive
CCn1c2ccccc2c2cc(NC(=O)CSc3nnc(-c4ccccc4OC)n3N)ccc21	none | RGS4 uninduced inactive | RGS4 inh ctr2 inactive
COc1ccc2c(CC(=O)Nc3ncc(C)s3)coc2c1	none
Cc1ccc(N2C(=O)N3[C@H]4c5ccccc5OC[C@@H]4[C@@H](c4ccccc4)[C@@]3(C)C2=O)cc1	none
CCn1nc(NS(=O)(=O)c2ccc([N+](=O)[O-])cc2)c2cc3cccc(C)c3nc21	RGS4 inh 17 | RGS4 block valid 22% | RGS4 uninduced 37% | RGS4 inh ctr2 inactive
CCOC(=O)[C@@H]1[C@H]2COc3ccccc3[C@H]2N2C(=O)N(c3cccc(Cl)c3)C(=O)[C@@]12C	RGS4 inh 6.5 | RGS4 block valid 36% | RGS4 uninduced 32% | RGS4 inh ctr2 inactive
Cc1cc(C)n(CC(O)Cn2c3ccc(Br)cc3c3cc(Br)ccc32)c(=O)n1 (stereo not drawn)	RGS4 inh 7.8 | RGS4 block valid 27% | RGS4 uninduced inactive | RGS4 inh ctr2 inactive
OC(COc1ccc2ccccc2c1Br)Cn1cnc(-c2ccccc2)c1 (stereo not drawn)	RGS4 inh 9.28 | RGS4 block valid 10.0% | RGS4 uninduced inactive | RGS4 inh ctr2 inactive
CC(C)c1ccc(NC2CCCN(C(=O)CN3CCCC3=O)C2)cc1 (stereo not drawn)	none
CC(C(=O)N1CCN(c2ccccc2)CC1)c1ccc([N+](=O)[O-])cc1 (stereo not drawn)	none
COc1cc(/C=C/C(=O)c2ccc(O)cc2)ccc1OCC#N	RGS4 inh 4.7 | RGS4 block valid 10% | RGS4 uninduced inactive | RGS4 inh ctr2 inactive
COc1ccc(-c2nnc(Nc3ccc(OC)c(C(=O)N4CCCCC4)c3)c3ccccc23)cc1	none | RGS4 uninduced inactive | RGS4 inh ctr2 inactive
Cc1ccc(NC(=O)NC(=O)CSc2nnc(-c3ccc(Cl)cc3Cl)n2N)c(C)c1	RGS4 inh 5.2 | RGS4 block valid inactive | RGS4 uninduced inactive | RGS4 inh ctr2 inactive
CN(C)CCC(O)(c1ccccc1)c1ccccc1	none
Cc1ccc(C)c(S(=O)(=O)NCC(=O)Nc2ccc3c(c2)OCO3)c1	none
O=C(NCCN1CCN(c2ccccc2)CC1)Nc1ccccc1Br	none
C#CCOc1ccc(/C=C2/C(=O)NN(c3ccc(F)cc3)C2=O)cc1OC	none | RGS4 uninduced 30.0% | RGS4 inh ctr2 inactive
COc1ccc(OC)c(NC(=O)c2cc(-c3cc(Cl)ccc3O)n[nH]2)c1	none
COc1ccccc1/C=C1\SC(=S)N(CCC(=O)Nc2nnc(C)s2)C1=O	none
O=C(O)CSc1nc(-c2ccc(Cl)cc2)nc2c1oc1ccccc12	RGS4 inh 4.8 | RGS4 block valid 9.0% | RGS4 uninduced inactive | RGS4 inh ctr2 7.0%
Cc1ccc(Nc2nc(N)nc(CN3CCN(c4ccccc4)CC3)n2)cc1Cl	RGS4 inh 6.6 | RGS4 block valid 14.5% | RGS4 uninduced inactive | RGS4 inh ctr2 inactive
C[C@]12C(=O)N(c3ccccc3)C(=O)N1[C@@H]1c3ccccc3OC[C@@H]1[C@H]2c1ccccc1	none | RGS4 block valid inactive | RGS4 uninduced inactive | RGS4 inh ctr2 inactive
CC(C)NC(=O)c1ccc2c(=O)n(C3CCCC3)c(=S)[nH]c2c1	none
